Activity calls are given as the source filed them. The rule behind the calls is not given here.

In ChEMBL document CHEMBL1759852, “A comparative study of proapoptotic potential of cyano analogues of boswellic acid and 11-keto-boswellic acid” (Eur J Med Chem, 2011) one finds IC50 and Activity data, which are given here for 25 compounds.

Assay [1] concerns HL-60. The assay is described as follows: Cytotoxicity against human HL60 cells after 48 hrs by MTT assay. The format is functional, cell-based. The settings on record: HL-60, 48 h. A digest of the protocol: (§1)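 HL-60 (2 × 10^4/200 μl) or HeLa (1 × 10^4/200 μl) in RPMI-1640/MEM, 10% FCS, 37 °C, 5% CO2; treated 0.1–50 μM for 48 h, DMSO vehicle <0.2%. MTT added final 3 h; formazan dissolved in DMSO, OD 570 nm (reference 620 nm). IC50 as 50% viability versus untreated control; three experiments, CV <10%.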

Assay [2] has as its system HeLa. The assay is described as follows: Cytotoxicity against human HeLa cells after 48 hrs by MTT assay. The format is functional, cell-based. A digest of the protocol: as §1
In general terms: Formazan colour is commonly taken as a measure of viable cells.

Assay [3] relates to HL-60. The assay is described as follows: Cell cycle arrest in human HL60 cells assessed as accumulation at sub-G1 phase at 4 uM after 18 hrs by flow cytometry relative to control. It counts as functional. Summed up: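 HL-60 cells at 1 × 10^6/ml exposed 18 h; camptothecin 4 μM for 6 h as positive control. Cells pelleted 160 × g 5 min, PBS-washed, fixed in cold 70% alcohol overnight at −20 °C, RNase (400 μg/ml) digested, PI-stained; flow cytometry, hypo-diploid (<2n DNA) sub-G0/G1 fraction scored as apoptotic.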
A general note: A flow cytometer gives signals particle by particle.

For assay [4], the system named is HL-60. Briefly: Induction of apoptosis in human HL60 cells assessed as increase in scattered apoptotic bodies formation at 0.5 uM after 9 hrs using Hoechst 33258 staining by fluorescence microscopy. The format is functional, cell-based. Summed up:
(§2)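 HL-60 cells (2 × 10^6/3 ml) treated 9 h, washed twice in PBS, fixed and stained with Hoechst 33258; nuclear morphology and apoptotic bodies examined by inverted fluorescence microscopy.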

Assay [5] concerns HL-60. Briefly: Induction of apoptosis in human HL60 cells assessed as late apoptotic cells at 0.3 uM after 6 hrs using Annexin-V-FITC/propidium iodide staining by flow cytometry (reference value: 1%). The format is functional. Summed up: (§3)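 HL-60 cells (1 × 10^6/ml) treated 6 h at varied concentrations; camptothecin 4 μM 6 h positive control. AnnexinV-FITC and propidium iodide staining per kit; FL-1 versus FL-2 flow cytometry with quadrant statistics for apoptotic and necrotic populations; representative of three experiments.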

For assay [6], the system named is HL-60. Briefly: Induction of apoptosis in human HL60 cells assessed as early apoptotic cells at 2 uM after 6 hrs using Annexin-V-FITC/propidium iodide staining by flow cytometry (reference value: 6%). It counts as functional. Summed up: as §3
Assay [7] has as its system HL-60. The assay is described as follows: Induction of apoptosis in human HL60 cells assessed as early apoptotic cells at 0.3 uM after 6 hrs using Annexin-V-FITC/propidium iodide staining by flow cytometry (reference value: 6%). It counts as functional. Summed up: as §3
The subject of assay [8] is HL-60. The assay is described as follows: Induction of apoptosis in human HL60 cells assessed as late apoptotic cells at 2 uM after 6 hrs using Annexin-V-FITC/propidium iodide staining by flow cytometry (reference value: 1%). The format is functional. Summed up: as §3
Assay [9] relates to HL-60. The assay is described as follows: Induction of apoptosis in human HL60 cells assessed as late apoptotic cells at 4 uM after 6 hrs using Annexin-V-FITC/propidium iodide staining by flow cytometry (reference value: 1%). The format is functional. A digest of the protocol: as §3
For assay [10], the system named is HL-60. The assay is described as follows: Induction of apoptosis in human HL60 cells assessed as induction of morphological changes after 9 hrs by scanning electron microscopy. The format is functional, cell-based. A digest of the protocol: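 HL-60 seeded 2 × 10^5/ml in medium with 10% FCS, treated at 0.5 and 2 μM (DMSO stock; vehicle-only controls) for 9 h at 37 °C. Fixed 2.5% glutaraldehyde in 0.1 M phosphate pH 7.2 at 4 °C 1 h, post-fixed 1% OsO4 1 h, acetone-dehydrated, critical-point dried, gold-coated; surface ultrastructure by scanning electron microscopy.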

Assay [11] relates to HL-60. The assay is described as follows: Induction of apoptosis in human HL60 cells assessed as DNA ladder formation at 1 uM after 9 hrs by agarose gel electrophoresis. The format is functional, cell-based. A digest of the protocol: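 HL-60 cells (2 × 10^6) treated 9 h; untreated negative control, camptothecin 4 μM positive control. Cells washed in PBS with 10 mM EDTA, lysed, genomic DNA extracted, precipitated, washed in 80% alcohol, dissolved in TE; run on 1.6% agarose at 50 V, ethidium bromide stained for laddering.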

Assay [12] deals with HL-60. Briefly: Induction of apoptosis in human HL60 cells assessed as early apoptotic cells at 4 uM after 6 hrs using Annexin-V-FITC/propidium iodide staining by flow cytometry (reference value: 6%). The format is functional. A digest of the protocol:
as §3

Assay [13] deals with HL-60. Briefly: Induction of apoptosis in human HL60 cells assessed as early apoptotic cells at 1 uM after 6 hrs using Annexin-V-FITC/propidium iodide staining by flow cytometry (reference value: 6%). It counts as functional. A digest of the protocol: as §3
Assay [14] deals with HL-60. Briefly: Induction of apoptosis in human HL60 cells assessed as late apoptotic cells at 1 uM after 6 hrs using Annexin-V-FITC/propidium iodide staining by flow cytometry (reference value: 1%). It counts as functional. A digest of the protocol:
as §3

The subject of assay [15] is HL-60. Briefly: Induction of apoptosis in human HL60 cells assessed as nuclear condensation and blebbing at 0.5 to 2 uM after 9 hrs Hoechst 33258 staining by fluorescence microscopy. It counts as functional, cell-based. A digest of the protocol: as §2

For the compound `CCCCOC(=O)[C@]1(C)[C@@H]2CC[C@]3(C)[C@H](CC=C4[C@@H]5[C@@H](C)[C@H](C)CC[C@]5(C)CC[C@]43C)[C@@]2(C)CC(C#N)[C@@H]1O` (stereo partly drawn), the IC50 in assay [1] and in assay [2] was > 50 µM throughout.
As for `CCCCOC(=O)[C@@]1(C)[C@H](O)CC[C@@]2(C)[C@H]1CC[C@]1(C)[C@@H]2C(=O)C=C2[C@@H]3[C@@H](C)[C@H](C)CC[C@]3(C)CC[C@]21C`, the IC50 (as a rule, the concentration that gives 50% inhibition) worked out at 34 µM in assay [1] and 50 µM in [2].
For the compound `CCCCOC(=O)[C@]1(C)[C@@H]2CC[C@]3(C)[C@H](C(=O)C=C4[C@@H]5[C@@H](C)[C@H](C)CC[C@]5(C)CC[C@]43C)[C@@]2(C)CC[C@H]1OC(C)=O`, the half-maximal inhibitory concentration (IC50) in assay [1] was found to be 30 µM; in assay [2], 40 µM.
The corresponding values for `CCCCOC(=O)[C@@]1(C)C(=O)C(C#N)C[C@]2(C)[C@H]3C(=O)C=C4[C@@H]5[C@@H](C)[C@H](C)CC[C@]5(C)CC[C@@]4(C)[C@]3(C)CC[C@@H]12` (stereo partly drawn) are 11 µM and 17 µM.
On to `C[C@H]1[C@H](C)CC[C@]2(C)CC[C@]3(C)C(=CC[C@@H]4[C@@]5(C)CC(C(N)=O)[C@H](O)[C@](C)(N=C=O)[C@@H]5CC[C@]43C)[C@H]12` (stereo partly drawn), for which the 50% inhibitory concentration (IC50) in assay [1] and in assay [2] was > 50 µM in each case.
`CCCCOC(=O)[C@@]1(C)[C@H](O)CC[C@@]2(C)[C@H]1CC[C@]1(C)[C@@H]2CC=C2[C@@H]3[C@@H](C)[C@H](C)CC[C@]3(C)CC[C@]21C`: the IC50 in assay [1] and in [2] was > 50 µM each time.
`C[C@H]1[C@H](C)CC[C@]2(C)CC[C@]3(C)C(=CC(=O)[C@@H]4[C@@]5(C)CC(C(N)=O)[C@H](O)[C@](C)(C(=O)O)[C@@H]5CC[C@]43C)[C@H]12` (stereo partly drawn): the half-maximal inhibitory concentration (IC50) in [1] and in assay [2] was > 50 µM throughout.
With `CCCCOC(=O)[C@@]1(C)C(=O)CC[C@]2(C)[C@H]3CC=C4[C@@H]5[C@@H](C)[C@H](C)CC[C@]5(C)CC[C@@]4(C)[C@]3(C)CC[C@@H]12`, the IC50 in [1] and in assay [2] was > 50 µM each time.
Take `CCCCOC(=O)[C@@]1(C)C(=O)C(C#N)=C[C@]2(C)[C@H]3C(=O)C=C4[C@@H]5[C@@H](C)[C@H](C)CC[C@]5(C)CC[C@@]4(C)[C@]3(C)CC[C@@H]12`: the Activity was determined as 96% in assay [3]; 3% in assay [5]; 24% in [6]; 15% in [7]; 1% in assay [8]; 1% in assay [9]. Also, the Activity entry in assay [10] was “Dose-dependent effect”; in assay [12] it was 26%; in [13] it was 20%; in [14], 2%. For the same compound, the outcome in assay [4], in [11] and in [15] was Active. In addition, the figures for the IC50 in [1] and in assay [2] were 0.67 µM and 3 µM, respectively.
With `CC(=O)O[C@@H]1CC[C@@]2(C)[C@@H](CC[C@]3(C)[C@@H]2CC=C2[C@@H]4[C@@H](C)[C@H](C)CC[C@]4(C)CC[C@]23C)[C@@]1(C)C(=O)O`, the IC50 came to 10 µM in [1] and 22 µM in [2].
For the compound `C[C@H]1[C@H](C)CC[C@]2(C)CC[C@]3(C)C(=CC(=O)[C@@H]4[C@@]5(C)CC[C@@H](O)[C@](C)(C(=O)O)[C@@H]5CC[C@]43C)[C@H]12` [11-KETO BOSWELLIC ACID], the figures for the IC50 in assay [1] and in [2] were 32 µM and 50 µM, respectively.
With `C[C@H]1[C@H](C)CC[C@]2(C)CC[C@]3(C)C(=CC[C@@H]4[C@@]5(C)CC(C(N)=O)[C@H](O)[C@](C)(C(=O)O)[C@@H]5CC[C@]43C)[C@H]12` (stereo partly drawn), the IC50 in [1] and in assay [2] was > 50 µM throughout.
`CCCCOC(=O)[C@@]1(C)C(=O)/C(=C\O)C[C@]2(C)[C@H]3CC=C4[C@@H]5[C@@H](C)[C@H](C)CC[C@]5(C)CC[C@@]4(C)[C@]3(C)CC[C@@H]12`: the half-maximal inhibitory concentration (IC50) in assay [1] worked out at 33 µM; in assay [2] it was 44 µM.
As to `CCCCOC(=O)[C@]1(C)[C@@H]2CC[C@]3(C)[C@H](CC=C4[C@@H]5[C@@H](C)[C@H](C)CC[C@]5(C)CC[C@]43C)[C@@]2(C)CC[C@H]1OC(C)=O`, the IC50 in assay [1] is 28 µM; in assay [2], > 50 µM.
For the compound `CCCCOC(=O)[C@@]1(C)c2oncc2C[C@@]2(C)[C@H]1CC[C@]1(C)[C@@H]2CC=C2[C@@H]3[C@@H](C)[C@H](C)CC[C@]3(C)CC[C@]21C`, the IC50 in [1] and in assay [2] was 50 µM each time.
On to `C[C@H]1[C@H](C)CC[C@]2(C)CC[C@]3(C)C(=CC[C@@H]4[C@@]5(C)CC[C@@H](O)[C@](C)(C(=O)O)[C@@H]5CC[C@]43C)[C@H]12` [BOSWELLIC ACID], for which the values for the IC50 in assay [1] and in assay [2] were 24 µM and 35 µM, respectively.
As to `CCCCOC(=O)[C@@]1(C)C(=O)CC[C@]2(C)[C@H]3C(=O)C=C4[C@@H]5[C@@H](C)[C@H](C)CC[C@]5(C)CC[C@@]4(C)[C@]3(C)CC[C@@H]12`, the IC50 in assay [1] and in assay [2] was > 50 µM throughout.
With `CCCCOC(=O)[C@@]1(C)c2oncc2C[C@@]2(C)[C@H]1CC[C@]1(C)[C@@H]2C(=O)C=C2[C@@H]3[C@@H](C)[C@H](C)CC[C@]3(C)CC[C@]21C`, the IC50 in assay [1] is 33 µM; in assay [2], > 50 µM.
Turning to `CC(=O)O[C@@H]1CC[C@@]2(C)[C@@H](CC[C@]3(C)[C@@H]2C(=O)C=C2[C@@H]4[C@@H](C)[C@H](C)CC[C@]4(C)CC[C@]23C)[C@@]1(C)C(=O)O` [AKBA], the IC50 is 11 µM in [1] and 31 µM in assay [2].
Regarding `CCCCOC(=O)[C@@]1(C)C(=O)/C(=C\O)C[C@]2(C)[C@H]3C(=O)C=C4[C@@H]5[C@@H](C)[C@H](C)CC[C@]5(C)CC[C@@]4(C)[C@]3(C)CC[C@@H]12`, the figures for the IC50 in assay [1] and in [2] were 5 µM and > 50 µM, respectively.
For the compound `CCCCOC(=O)[C@]1(C)[C@@H]2CC[C@]3(C)[C@H](C(=O)C=C4[C@@H]5[C@@H](C)[C@H](C)CC[C@]5(C)CC[C@]43C)[C@@]2(C)CC(C#N)[C@@H]1O` (stereo partly drawn), the figures for the IC50 in assay [1] and in [2] were 14 µM and 30 µM, respectively.
As to `C[C@H]1[C@H](C)CC[C@]2(C)CC[C@]3(C)C(=CC(=O)[C@@H]4[C@@]5(C)CC(C(N)=O)[C@H](O)[C@](C)(N)[C@@H]5CC[C@]43C)[C@H]12` (stereo partly drawn), the IC50 in [1] and in [2] was > 50 µM each time.
As to `C[C@H]1[C@H](C)CC[C@]2(C)CC[C@]3(C)C(=CC[C@@H]4[C@@]5(C)CC(C(N)=O)[C@H](O)[C@](C)(N)[C@@H]5CC[C@]43C)[C@H]12` (stereo partly drawn), the IC50 in [1] is 37 µM; in assay [2] it was > 50 µM.
For `CCCCOC(=O)[C@@]1(C)C(=O)C(C#N)C[C@]2(C)[C@H]3CC=C4[C@@H]5[C@@H](C)[C@H](C)CC[C@]5(C)CC[C@@]4(C)[C@]3(C)CC[C@@H]12` (stereo partly drawn), the values for the IC50 in assay [1] and in [2] were 14 µM and 35 µM, respectively.
The corresponding values for `C[C@H]1[C@H](C)CC[C@]2(C)CC[C@]3(C)C(=CC(=O)[C@@H]4[C@@]5(C)CC(C(N)=O)[C@H](O)[C@](C)(N=C=O)[C@@H]5CC[C@]43C)[C@H]12` (stereo partly drawn) are 24 µM and 45 µM.
